The text below walks through data of publication PMC5900965 (Clinical Pharmacology in Drug Development, 2017).

A word on the AUC(0-inf): it is the area under the concentration-time curve extrapolated to infinity. The low end stands for low exposure, the high end for high exposure. Broadly, the AUC(0-t) is exposure summed from dosing to a finite time, without extrapolation to infinity. The low end stands for low exposure, the high end for high exposure. By Cmax is commonly meant the highest concentration seen after dosing. One may read the half-life as the time needed for the level to fall by half in the phase considered. Broadly, the Tmax is the time at which the peak concentration occurs. By IC50 is commonly meant the concentration needed to halve the response being measured. A higher IC50 goes with weaker potency in that assay. One may read the kinact/KI as the maximal inactivation rate divided by the concentration that gives half of it.

Where “and” joins values, the source holds several entries; their conditions need not be identical. Identical values can stand only once.

Data set [1] can be described thus: Phase 1 study safety and tolerability. The data set is classed as in vivo, human.
For data set [2] the following is noted: cited from earlier work.
The conditions of data set [3]: 10 and 25 mg; patients with RA; week 8; cited from earlier work.
Data set [4] concerns the target T1, CYP3A (Homo sapiens, UniProt P08684). Kind of data set: clinical. Conditions: in vivo; for Tmax: Tmax of midazolam, median (range).
The target of data set [5] is T1, CYP3A. Kind of data set: Reversible inhibition of CYP3A in pooled human liver microsomes. In kind it is in vitro ADME. For orientation: Microsomes from liver hold many membrane-bound enzymes, among them those of drug oxidation.
The target of data set [6] is T2, CYP1A2 (Homo sapiens, UniProt P05177).
T2 sequence (P05177 1-516): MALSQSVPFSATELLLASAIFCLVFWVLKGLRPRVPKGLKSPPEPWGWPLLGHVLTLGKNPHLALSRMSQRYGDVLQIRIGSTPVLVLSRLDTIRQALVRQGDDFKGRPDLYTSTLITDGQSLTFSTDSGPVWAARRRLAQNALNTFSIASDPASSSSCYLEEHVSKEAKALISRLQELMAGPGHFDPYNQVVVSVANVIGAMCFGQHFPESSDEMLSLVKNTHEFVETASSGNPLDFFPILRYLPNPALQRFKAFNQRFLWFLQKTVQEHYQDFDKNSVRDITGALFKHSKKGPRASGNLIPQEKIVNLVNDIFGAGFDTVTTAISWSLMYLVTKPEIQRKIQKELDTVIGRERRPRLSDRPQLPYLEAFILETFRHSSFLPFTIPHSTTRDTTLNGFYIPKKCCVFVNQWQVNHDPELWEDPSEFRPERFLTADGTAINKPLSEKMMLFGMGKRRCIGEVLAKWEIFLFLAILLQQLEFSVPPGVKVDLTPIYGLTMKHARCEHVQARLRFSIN
Kind of data set: biochemical. In kind it is in vitro ADME.

Data set [7] has as its target T3, CYP2B6 (Homo sapiens, UniProt P20813).
T3 sequence (P20813 1-491): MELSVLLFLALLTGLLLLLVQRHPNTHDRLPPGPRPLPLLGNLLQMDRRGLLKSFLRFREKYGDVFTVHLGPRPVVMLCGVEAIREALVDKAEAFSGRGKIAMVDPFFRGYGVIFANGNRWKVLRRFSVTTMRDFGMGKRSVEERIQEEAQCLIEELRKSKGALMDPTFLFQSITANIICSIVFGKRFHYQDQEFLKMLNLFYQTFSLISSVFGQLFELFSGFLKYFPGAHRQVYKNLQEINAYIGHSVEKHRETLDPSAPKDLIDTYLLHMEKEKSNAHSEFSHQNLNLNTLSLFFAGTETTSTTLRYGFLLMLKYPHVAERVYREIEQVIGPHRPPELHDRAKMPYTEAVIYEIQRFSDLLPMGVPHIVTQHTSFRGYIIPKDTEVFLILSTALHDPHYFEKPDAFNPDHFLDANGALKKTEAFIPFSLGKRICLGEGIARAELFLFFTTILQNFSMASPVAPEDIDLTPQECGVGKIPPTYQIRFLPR
Kind of data set: Reversible inhibition of CYP2B6 in pooled human liver microsomes. The data set is classed as in vitro ADME.

Data set [8] concerns the target T4, CYP2C8 (Homo sapiens, UniProt P10632).
T4 sequence (P10632 1-490): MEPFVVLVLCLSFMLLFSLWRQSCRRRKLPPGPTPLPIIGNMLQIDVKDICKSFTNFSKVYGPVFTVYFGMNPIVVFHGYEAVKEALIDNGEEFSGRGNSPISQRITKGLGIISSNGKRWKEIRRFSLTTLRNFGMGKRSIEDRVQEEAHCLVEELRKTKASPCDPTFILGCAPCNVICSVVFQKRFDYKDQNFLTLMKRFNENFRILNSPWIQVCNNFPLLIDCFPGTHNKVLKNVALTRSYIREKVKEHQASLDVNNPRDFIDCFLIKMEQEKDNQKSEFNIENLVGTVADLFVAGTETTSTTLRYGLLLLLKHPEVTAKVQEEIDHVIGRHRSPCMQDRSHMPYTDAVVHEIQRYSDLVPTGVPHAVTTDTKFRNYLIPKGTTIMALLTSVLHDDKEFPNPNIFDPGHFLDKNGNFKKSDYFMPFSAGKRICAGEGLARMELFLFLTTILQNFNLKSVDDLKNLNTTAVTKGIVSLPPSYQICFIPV
Kind of data set: Reversible inhibition of CYP2C8 in pooled human liver microsomes. The data set is classed as in vitro ADME.

Data set [9] deals with CYP2C9 (Homo sapiens, UniProt P11712). Kind of data set: Reversible inhibition of CYP2C9 in pooled human liver microsomes. The data set is classed as in vitro ADME.
Chain of CYP2C9 (P11712 whole entry): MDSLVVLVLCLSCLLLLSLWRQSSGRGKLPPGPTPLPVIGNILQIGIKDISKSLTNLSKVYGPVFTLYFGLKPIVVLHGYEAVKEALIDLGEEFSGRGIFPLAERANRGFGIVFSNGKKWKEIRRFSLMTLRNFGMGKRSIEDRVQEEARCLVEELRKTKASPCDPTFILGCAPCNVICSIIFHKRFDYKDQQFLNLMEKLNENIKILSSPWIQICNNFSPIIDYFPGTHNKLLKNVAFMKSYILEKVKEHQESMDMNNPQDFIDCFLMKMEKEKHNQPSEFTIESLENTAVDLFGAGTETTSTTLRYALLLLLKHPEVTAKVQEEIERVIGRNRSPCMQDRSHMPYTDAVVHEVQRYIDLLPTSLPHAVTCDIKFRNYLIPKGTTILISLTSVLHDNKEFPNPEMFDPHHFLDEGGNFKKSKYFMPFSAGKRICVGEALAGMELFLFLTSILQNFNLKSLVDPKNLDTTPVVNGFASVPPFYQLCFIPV
Data set [10] deals with CYP2C19 (Homo sapiens, UniProt P33261). Kind of data set: Reversible inhibition of CYP2C19 in pooled human liver microsomes. In kind it is in vitro ADME.
Chain of CYP2C19 (P33261 whole entry): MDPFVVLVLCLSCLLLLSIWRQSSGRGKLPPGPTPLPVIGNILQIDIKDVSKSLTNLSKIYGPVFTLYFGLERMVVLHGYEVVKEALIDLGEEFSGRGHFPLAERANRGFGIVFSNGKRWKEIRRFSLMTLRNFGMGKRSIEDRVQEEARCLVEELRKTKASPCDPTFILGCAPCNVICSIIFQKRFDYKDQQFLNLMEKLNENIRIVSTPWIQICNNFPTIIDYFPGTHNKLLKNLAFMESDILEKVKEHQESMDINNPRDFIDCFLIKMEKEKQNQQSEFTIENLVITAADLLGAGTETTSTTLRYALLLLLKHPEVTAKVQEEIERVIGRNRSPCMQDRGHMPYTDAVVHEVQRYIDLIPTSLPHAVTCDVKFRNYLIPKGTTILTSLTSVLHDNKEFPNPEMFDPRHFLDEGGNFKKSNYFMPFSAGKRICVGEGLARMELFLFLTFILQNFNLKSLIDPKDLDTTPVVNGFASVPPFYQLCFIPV
For data set [11], the target named is T5, CYP2D6 (Homo sapiens, UniProt P10635). Kind of data set: Reversible inhibition of CYP2D6 in pooled human liver microsomes. The data set is classed as in vitro ADME.
T5 sequence (P10635 whole entry): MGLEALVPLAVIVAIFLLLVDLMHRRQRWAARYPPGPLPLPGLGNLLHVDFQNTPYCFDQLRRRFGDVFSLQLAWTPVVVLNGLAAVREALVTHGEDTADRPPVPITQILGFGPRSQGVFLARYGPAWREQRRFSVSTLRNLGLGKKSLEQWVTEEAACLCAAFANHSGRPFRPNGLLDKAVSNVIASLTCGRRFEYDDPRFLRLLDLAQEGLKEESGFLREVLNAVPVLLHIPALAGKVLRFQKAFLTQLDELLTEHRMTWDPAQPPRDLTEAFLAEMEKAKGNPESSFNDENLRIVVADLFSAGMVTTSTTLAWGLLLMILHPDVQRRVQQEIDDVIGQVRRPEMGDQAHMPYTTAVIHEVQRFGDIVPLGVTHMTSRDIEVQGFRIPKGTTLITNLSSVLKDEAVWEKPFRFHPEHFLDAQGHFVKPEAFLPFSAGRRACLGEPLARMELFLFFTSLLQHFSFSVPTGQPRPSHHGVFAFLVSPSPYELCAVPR
Data set [12] deals with CYP3A4/5. Kind of data set: Time-dependent inhibition of CYP3A in pooled human liver microsomes. The data set is classed as in vitro ADME.
Data set [13] has as its target T5, CYP2D6. Kind of data set: Time-dependent inhibition of CYP2D6 in pooled human liver microsomes. In kind it is in vitro ADME.
For data set [14], the system named is CYP3A4 mRNA. Kind of data set: Induction of CYP3A mRNA in cryopreserved human hepatocytes. The data set is classed as in vitro ADME. Conditions: for Estimated Emax (Fold Induction): highest fold induction observed.
Data set [15] has as its system CYP3A4. Kind of data set: Induction of CYP3A4 enzyme activity in cryopreserved human hepatocytes. The data set is classed as in vitro ADME. The following applies: 72 hours, positive defined as ≥2‐fold. Put shortly: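 Cryopreserved human hepatocytes from several lots, in collagen-coated wells, were exposed for 72 h to test compound (0.5–100 or 0.5–60 μM), vehicle, or rifampin (25 or 10 μM). After washing, testosterone (250 μM) or midazolam (30 μM) was added. 6β-Hydroxytestosterone was measured by HPLC-UV and 1′-hydroxymidazolam by LC-MS/MS. A ≥2-fold rise counted as positive. EC50 and Emax were fitted to the concentration–fold-induction curves.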

Data set [16] relates to CYP1A2. In kind it is in vitro ADME. The following applies: human hepatocytes, 72 hours; data not shown.
The nature of data set [17]: Clinical plasma exposure after oral PF-04171327. The data set is classed as in vivo, human. The following applies: 25‐mg steady‐state administration of PF‐04171327.
The subject of data set [18] is CYP2C8, CYP2C9, CYP2D6 and CYP3A (range over these CYPs). Kind of data set: Reversible CYP inhibition panel in human liver microsomes. The data set is classed as in vitro ADME. Conditions: pooled human liver microsomes.
The conditions of data set [19]: at 0.76 mg/mL microsomal protein; ref data on file; cited from earlier work.

T1 sequence (P08684 2-503): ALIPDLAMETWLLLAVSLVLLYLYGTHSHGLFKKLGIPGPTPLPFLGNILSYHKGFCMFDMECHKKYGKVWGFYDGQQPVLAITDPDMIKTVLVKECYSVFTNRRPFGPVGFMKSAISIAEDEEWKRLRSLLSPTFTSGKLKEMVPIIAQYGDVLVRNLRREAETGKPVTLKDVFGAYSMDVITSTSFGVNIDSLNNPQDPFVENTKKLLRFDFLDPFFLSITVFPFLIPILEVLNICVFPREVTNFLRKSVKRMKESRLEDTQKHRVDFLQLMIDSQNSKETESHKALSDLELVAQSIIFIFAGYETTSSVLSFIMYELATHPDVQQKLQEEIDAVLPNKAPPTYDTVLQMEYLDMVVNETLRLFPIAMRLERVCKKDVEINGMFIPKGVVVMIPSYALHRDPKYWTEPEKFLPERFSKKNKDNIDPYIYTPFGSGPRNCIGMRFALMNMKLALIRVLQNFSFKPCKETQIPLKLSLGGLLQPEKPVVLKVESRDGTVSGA

As for `Cc1ncccc1NC(=O)c1ccc2c(c1)CC[C@@H]1C[C@@](OP(=O)(O)O)(C(F)(F)F)CC[C@@]21Cc1ccccc1` [PF‐04171327, fosdagrocorat], the SAEs or deaths entry in data set [1] (coadministration of PF‐04171327 and midazolam) is given as “No SAEs or deaths were reported”. In data set [2] (single or multiple ascending‐dose phase 1 studies, lower limit of quantification 0.5 ng/mL, ref Pfizer, unpublished data), the “Detection in systemic circulation” value is recorded as “not detected”. Also, in data set [3], the “Efficacy in improving signs and symptoms of RA” value is “superior efficacy relative to placebo and comparable efficacy relative to prednisone”.
For `Cc1ncc2n1-c1ccc(Cl)cc1C(c1ccccc1F)=NC2` [Midazolam, midazolam], the “Treatment‐emergent AEs” value in data set [1] (midazolam 2 mg only, 12 healthy volunteers) is recorded as “No TEAEs were reported”. In addition, in [4], the total exposure AUC(0-inf) came to 20.3 ng·h/mL, the AUC(0-t) is 19.8 ng·h/mL, the highest concentration (Cmax) stood at 7.2 ng/mL and the half-life was 3.34 h. Moreover, in data set [4], the Tmax is ~0.5 h. In data set [4] (po, 2 mg), this molecule had an area under the curve AUC(0-inf) of 21.2 ng·h/mL, an AUC(0-t) of 20.5 ng·h/mL, a Cmax of 8.03 ng/mL and a half-life of 3.87 h. Moreover, the Tmax in data set [4] (po, 2 mg) is ~0.5 h.
For the molecule `Cc1ncccc1NC(=O)c1ccc2c(c1)CC[C@@H]1C[C@@](O)(C(F)(F)F)CC[C@@]21Cc1ccccc1` [PF‐00251802, dagrocorat], the IC50 in data set [5] (probe felodipine (oxidation)) was 1300 nM; in [5] (probe midazolam (1′-hydroxylation)), 4600 nM; in [5] (probe testosterone (6β-hydroxylation)), 1000 nM; in data set [6], > 30000 nM; in [7], > 30000 nM; in data set [8], 480 nM. The half-maximal inhibitory concentration (IC50) was 1800 nM in data set [9], > 30000 nM in data set [10], 570 nM in data set [11] and 480 to 4600 nM in [18]. In data set [12] (midazolam as marker substrate), the “Concentrations at which time‐dependent inhibition of CYP3A was shown” value is ≥ 80 nM. In addition, the kinact/KI is 1200 M⁻¹ s⁻¹ in [12] (midazolam, slope of kobs versus [I] curve) and 367 M⁻¹ s⁻¹ in data set [13] (dextromethorphan). In data set [13], the Ki amounted to 570 nM. Besides, the “Concentrations at which time‐dependent inhibition of CYP2D6 was shown” value in data set [13] (dextromethorphan as probe substrate) was ≥ 600 nM. Moreover, the “Estimated Emax (Fold Induction)” value was 13 Fold Induction in [14] (Lot 1, expt 1); 4.7 Fold Induction in data set [14] (Lot 1, expt 2); 40 Fold Induction in data set [14] (Lot 2, expt 1); 22 Fold Induction in [14] (Lot 2, expt 2). For the same molecule, the “Induction of CYP3A4 mRNA” value in data set [14] (all lots tested, positive defined as ≥4‐fold induction based on mRNA) is reported as “Induction of CYP3A4 mRNA was observed”. Also, the “Induction of CYP3A4 enzyme activity” value in data set [15] was “not observed”. The “Induction of CYP1A2 enzyme activity” value in data set [16] is listed as “No induction”. Moreover, in data set [17], the “Unbound Cmax” value was “approximately 2.1 ng/mL and ~4.2 nM”. In [19], the “Fraction unbound in microsomes” value is recorded as “approximately 0.22”. Further, in data set [2] (25‐mg steady‐state administration of PF‐04171327, ref Miyoshi et al 11, Weatherley et al 22, unpublished data), the “Estimated total Cmax” value is “approximately 300 ng/mL”. Moreover, the “Time to achieve apparent steady‐state concentrations” value in [2] (multiple‐dose study of PF‐04171327 in healthy volunteers) is 12 days. Moreover, in [2] (read-out: Estimated total Cmax, 25‐mg steady‐state administration of PF‐04171327, ref Miyoshi et al 11, Weatherley et al 22, unpublished data), the maximum concentration (Cmax) is ~610 nM.
